Experimental data gathered from unrelated publications.
Each line is one published result; the experiments were not run side by side.
Target: Uncharacterized serine/threonine-protein kinase SBK3 (SBK3, Homo sapiens, UniProt P0C264)
Sequence (P0C264 1-359, as in one of the studies): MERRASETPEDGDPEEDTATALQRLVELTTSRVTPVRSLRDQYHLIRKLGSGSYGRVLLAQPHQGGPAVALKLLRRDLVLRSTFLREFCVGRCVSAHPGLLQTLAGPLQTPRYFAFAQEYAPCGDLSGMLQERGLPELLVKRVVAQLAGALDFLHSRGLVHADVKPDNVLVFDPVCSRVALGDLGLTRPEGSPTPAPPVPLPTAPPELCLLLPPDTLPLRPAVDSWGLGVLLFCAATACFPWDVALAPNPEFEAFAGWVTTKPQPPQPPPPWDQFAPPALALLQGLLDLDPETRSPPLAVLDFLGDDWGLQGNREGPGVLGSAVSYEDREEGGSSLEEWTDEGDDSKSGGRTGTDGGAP

With `CNC(=O)[C@@H]1CC[C@@H](n2c(-c3ccc4cnccc4c3)nc3ccc(C(=O)NCc4cccc(C(N)=O)c4)cc32)C1` the remaining binding was 87% (binding; competition with immobilised ligand; 1 µM).
For `COc1ccc2c(c1)O[C@H](c1ccc(OC)c(OC)c1)C[C@@H]2NC(=O)C1(c2ccc3c(c2)OC(F)(F)O3)CC1`, the remaining binding was 100% (cell-free assay; competition with immobilised ligand; 1 µM).
`N[C@H]1CCN(c2nccc(-c3cnn4ncccc34)n2)C1` has a remaining binding of 100% (binding; 1 µM).
`O=C(Nc1c[nH]nc1C(=O)NC1CCNCC1)c1cc(F)cc(F)c1` has a remaining binding of 100% (binding; competition with immobilised ligand; 1 µM).
For `O=C(N[C@H]1CCCCC/C=C\C2C[C@@]2(C(=O)O)NC(=O)[C@@H]2C[C@@H](Oc3ccncc3)CN2C1=O)OC1CCCC1` (stereo partly drawn), the remaining binding was 79% (binding; competition with immobilised ligand; 1 µM).
For `O=C(c1ccc(Nc2nccc(-c3cc4ccccc4s3)n2)cc1)N1CCC(N2CCCC2)CC1`, the remaining binding was 88% (binding; competition with immobilised ligand; 1 µM).
`Cc1cnn2ncc(-c3ccnc(N(C)C)n3)c2c1` gave a remaining binding of 26% (binding; 1 µM).
For `CN(C)C(=O)Cn1cc(-c2nc([C@@](C)(c3ccc(-c4cnc(N)nc4)cc3)C3CC3)no2)cn1`, the remaining binding was 71% (cell-free assay; competition with immobilised ligand; 1 µM).
For `CC1CCCN1c1nccc(-c2cnn3ncccc23)n1` (stereo not drawn), the remaining binding was 100% (binding; 1 µM).
With `CCN1CCN(Cc2ccc(C(=O)Nc3ccc(C)c(Oc4ccc5c(c4)CC(=O)N5)c3)cc2C(F)(F)F)CC1` the remaining binding was 100% (binding; competition with immobilised ligand; 1 µM).
`FC(F)(F)Oc1cccc(-c2cnc3ccc(-c4ccncc4)nn23)c1` has a remaining binding of 100% (binding; competition with immobilised ligand; 5 µM).
With `COCCOc1nc(-c2ccc(Cl)nc2)nc2c1CN(C(=O)c1ncn3ccccc13)CC2` the remaining binding was 100% (cell-free assay; competition with immobilised ligand; 0.1 µM).
With `O=C(c1ccc(Nc2ncc(Cl)c(-c3ccc(Cl)s3)n2)cc1)N1CCC(N2CCCC2)CC1` the remaining binding was 62% (binding; competition with immobilised ligand; 1 µM).
For `CN(CCCC(F)(F)F)c1nccc(-c2cnn3ncccc23)n1`, the remaining binding was 42% (binding; 1 µM).
For `Cc1cnc(Nc2ccc(C(=O)N3CCC(N4CCCC4)CC3)cc2)nc1-c1cc2ccccc2s1`, the remaining binding was 46% (binding; competition with immobilised ligand; 1 µM).
The remaining binding of `Cc1nc(Cc2cccc(C(F)(F)F)c2)sc1-c1ccc(C(N)=O)nc1` is reported as 100% (cell-free assay; competition with immobilised ligand; 1 µM).
For `COc1ncc2cc3ccccc3nc2c1C#N`, the remaining binding was 100% (cell-free assay; competition with immobilised ligand; 5 µM).
`CC(=O)C1=C(C)N(c2cccc(C(F)(F)F)c2)C(=O)N[C@@H]1c1ccc(C#N)nc1` gave a remaining binding of 100% (cell-free assay; competition with immobilised ligand; 1 µM).
`C[C@@H](c1ccc(-n2cnc3c(N)ncnc32)cc1)N1CCc2nn(C)c(Cc3ccccc3)c2C1=O` has a remaining binding of 99% (binding; competition with immobilised ligand; 0.1 µM).
For `c1cnn2ncc(-c3ccnc(N4CCC45COC5)n3)c2c1`, the remaining binding was 71% (binding; 1 µM).
`Nc1ncc2c(n1)-c1c([nH]c3ccc(C#CC4CC4)cc13)CCCC2` gave a remaining binding of 100% (binding; competition with immobilised ligand; 1 µM).
